Compound activity: PubChem BioAssay, Johns Hopkins Ion Channel Center
Compounds with a hit are over-represented: about 4.1% of the library has one in this group of screens.
RGS4 act: RGS4 potentiators or activators, primary screen, cell-based, HEK293 M3R inducible RGS4, calcium flux | actives 0.92% (n = 310,000) | carbachol calcium flux Fluo4; stronger effect = lower value | B-score at 10 µM;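 active means B-score of the integrated calcium signal more than 4 SD below the library mean, with starting fluorescence not abnormally high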;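 further: negative B-score means reduced calcium response which marks RGS4 activation or potentiation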
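System – HEK293 FlpIn-TREx cells, stable M3R, doxycycline-inducible RGS4 · Reagent – ECmax carbachol challenge · Times – compound preincubation 20 min at room temperature before agonist · Technique – Fluo4 fluorescence kinetic imaging of calcium · Measure – B score of integrated Fluo4 ratio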
RGS4 block: RGS4 inhibitors, primary screen, cell-based, HEK293 M3R inducible RGS4, calcium flux; Regulator of G-protein signaling 4 (Homo sapiens), P49798; B-score at 10 µM; Fluo-4 calcium flux; stronger effect = higher value; triggered by carbachol at its EC20; actives 0.45% (n = 310,000);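 active means B-score, a plate-corrected calcium signal, over three deviations above library mean, with baseline fluorescence within five deviations of library mean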;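 further: RGS4 expression induced by doxycycline in cells with stable M3 receptor; B-score is computed from the integrated fluorescence ratio over baseline after carbachol; higher B-score means a larger calcium signal and so more RGS4 inhibition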
Target sequence (P49798 whole entry, looked up): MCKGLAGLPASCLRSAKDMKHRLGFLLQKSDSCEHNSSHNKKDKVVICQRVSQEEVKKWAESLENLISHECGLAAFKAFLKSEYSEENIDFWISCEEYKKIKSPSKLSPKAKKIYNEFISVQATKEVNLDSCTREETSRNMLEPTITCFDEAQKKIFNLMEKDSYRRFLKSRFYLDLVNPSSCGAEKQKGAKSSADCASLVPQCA
Kir21 inh: inhibitors of mouse Kir2.1 inward-rectifier potassium channel | B-score at 10 µM | actives 0.85% (n = 310,000) | HEK293-Kir2.1, FluxOR thallium flux fluorescence; stronger effect = lower value | Inward rectifier potassium channel 2 (Mus musculus), P35561;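 active means fluorescence ratio B-score at or below minus 3 SD of library scores, with starting-brightness B-score within 2 SD, cut at about -4.2 in these data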;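 further: channel flux triggered by added potassium and thallium sulfate stimulus; B-score of peak minus minimum fluorescence over baseline after thallium stimulus; more negative B-score means stronger Kir2.1 block with less thallium influx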
MrgX1 PAM: positive allosteric modulators of MrgX1, primary screen, HEK293 cells, Fluo-4 calcium flux | Mas-related G-protein coupled receptor member X1 (Homo sapiens), Q96LB2 | FDSS; stronger effect = higher value | B-score at 10 µM | actives 0.63% (n = 310,000);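 active means plate-corrected calcium response at least 3 library SD above typical, normal starting fluorescence, not activating the receptor alone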;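 further: compound read alongside a low EC10 to EC30 dose of BAM8-22 agonist; peak minus trough fluorescence over baseline measured at the second addition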
Target sequence (Q96LB2 whole entry, looked up): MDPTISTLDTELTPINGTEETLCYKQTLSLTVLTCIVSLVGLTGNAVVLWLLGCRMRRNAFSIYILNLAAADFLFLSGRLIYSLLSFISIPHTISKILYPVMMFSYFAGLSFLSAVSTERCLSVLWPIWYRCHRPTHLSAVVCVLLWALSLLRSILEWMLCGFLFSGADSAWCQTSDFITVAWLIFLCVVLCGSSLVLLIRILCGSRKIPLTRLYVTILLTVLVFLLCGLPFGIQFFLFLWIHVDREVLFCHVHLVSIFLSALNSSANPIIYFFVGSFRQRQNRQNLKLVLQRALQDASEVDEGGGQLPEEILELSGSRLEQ
MrgX1 ag: agonists of human MrgX1 receptor, primary screen, HEK293 cells, Fluo-4 calcium flux; Fluo-4 calcium fluorescence, agonist mode; stronger effect = higher value; B-score at 10 µM; actives 0.44% (n = 310,000); AID 588627, 2011;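 active means calcium response B-score plate-corrected fluorescence ratio at least 3 library SD, with starting fluorescence B-score inside 5 SD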
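Test system: HEK293 cells stably expressing human MrgX1 receptor; Input: fifteen thousand cells per well; Dosing: compound delivered in addition one of three; Schedule: overnight seeding, then 1 h dark dye loading; Technique: Fluo-4 NW calcium fluorescence; Measure: B-scored fluorescence response ratio; Controls: positive and negative controls per plate.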
MrgX1 antag: antagonists of human MrgX1 receptor, primary screen, HEK293 cells, Fluo-4 calcium flux | BAM8-22 antagonism; stronger effect = lower value | actives 1.3% (n = 310,000) | Mas-related G-protein coupled receptor member X1 (Homo sapiens), Q96LB2 | AID 588676, 2011 | B-score at 10 µM;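 active means calcium-response B-score plate-corrected more than 3 library SD below zero, starting fluorescence within 5 deviations, no agonist response on first addition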;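 further: peak minus trough fluorescence over baseline after final BAM8-22 challenge near maximal dose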
Active calls of the source: *; i = inactive.

SMILES	RGS4 act	RGS4 block	Kir21 inh	MrgX1 PAM	MrgX1 ag	MrgX1 antag
CCOC(=O)c1cc(-c2ccc(/C=C3/C(=O)N(c4ccc(C(=O)O)cc4)N=C3C)o2)ccc1Cl	-7.34*	i	1.74	i	i	i
CN(C(=O)COC(=O)c1ccccc1Nc1ccccc1)c1c(N)n(Cc2ccccc2)c(=O)[nH]c1=O	i	i	-1.57	i	i	-7*
COc1ccc(Nc2nc(OC)nc(OC)n2)cc1	i	i	-0.51	i	i	i
Oc1cccc(C(Nc2nccs2)c2ccc3cccnc3c2O)c1 (stereo unspecified)	-7.02*	i	-0.56	i	i	i
CCOC(=O)c1ccc(NC(=O)CCc2nnc3ccc(N4CCN(C)CC4)nn23)cc1	i	i	-0.68	i	i	i
COc1ccc(OC(C)c2ccc(C#N)c(=O)[nH]2)cc1 (stereo unspecified)	i	i	1.15	i	i	i
Cc1cccc(NS(=O)(=O)c2ccc(NC(=O)CN(c3cc([N+](=O)[O-])ccc3C)S(C)(=O)=O)cc2)c1	i	6.57*	0.28	i	i	i
CC(=O)OC[C@H]1O[C@@H](n2ncc(=O)[nH]c2=O)[C@H](OC(C)=O)[C@@H]1OC(C)=O	i	i	1.23	i	i	i
O=C(NC12CC3CC(CC(C3)C1)C2)N1CCN(c2ncccn2)CC1	i	i	1.93	i	i	i
C=CSc1sc(Cl)c(N2CCOCC2)c1[N+](=O)[O-]	i	i	-0.97	i	i	i
COc1cccc2c1OCC(C(=O)Nc1nccs1)=C2	i	i	0.58	i	28*	i
CN(C(=O)Cc1c(C(=O)O)n(C)c2ccccc12)c1cccc(C(F)(F)F)c1	i	i	1.54	i	i	i
CN(CCC#N)C(=O)COC(=O)/C=C/c1ccc2c(c1)OCO2	i	i	-0.38	i	i	-5.96*
CCOC(=O)CSc1ccc(C(=O)NCCCN2CCOCC2)cc1[N+](=O)[O-]	-8.24*	i	0.92	i	i	i
CC(C)C(=O)Nc1cccc(C(=O)NCc2ccc3c(c2)OCO3)c1	i	i	1.31	i	i	i
OCCC1CN(Cc2ccncc2)CCN1C1CCCC1 (stereo unspecified)	i	i	1.87	i	i	i
COc1ccc(CC(=O)Nc2nc(C)cs2)cc1	i	i	0.5	i	i	i
COc1ccc(-n2nc(C(=O)NCC(=O)NCc3ccco3)c3ccccc3c2=O)c(OC)c1	i	i	-0.26	i	i	i
O=C(COc1ccccc1)NNC(=S)NC(=O)c1ccc(Cl)cc1Cl	i	i	0.92	i	98*	i
O=C(/C=C/c1ccccc1Cl)Nc1ccccc1	i	i	-1.68	i	i	i
CC1CCCN(Cc2cnc(Cl)s2)C1 (stereo unspecified)	i	i	0.15	i	i	i
CC(C)CNC(=O)/C(C#N)=C1\N=C(NC(=O)c2ccco2)c2ccccc21	i	i	0.84	i	i	-4.77*
c1ccc2c(c1)ncc1cccn12	i	i	-0.9	i	i	i
CC(=O)Nc1cccc(OCC(=O)NC(C)c2ccc3ccccc3c2)c1 (stereo unspecified)	i	i	-6.23*	i	i	i
CC[n+]1c(/C=C/Nc2ccccc2)oc2ccccc21	i	i	-1.75	i	i	i
SMILES	RGS4 act	RGS4 block	Kir21 inh	MrgX1 PAM	MrgX1 ag	MrgX1 antag
COC(=O)C1=C(C)N(Cc2ccccc2)C(=NCCCCO)N[C@H]1c1ccccc1	i	i	-4.56*	i	i	i
O=c1c2c(nc3n1CCCCC3)sc1c(O)c(Br)ccc12	i	i	-2.6	i	i	-5.35*
CCCSc1cc(N)cc([N+](=O)[O-])c1	i	i	1.26	i	i	i
COc1ccc(-n2ncc3c(N4CCN(Cc5ccccc5)CC4)ncnc32)cc1	-7.36*	i	0.2	i	i	i
CC(NC(=O)c1ccc(CS(=O)(=O)c2ccc(Cl)cc2)o1)c1ccc2c(c1)OCCO2 (stereo unspecified)	-7.39*	i	-0.48	i	i	i
CCOc1ccc(S(=O)(=O)N(CC(=O)NC2CCCC2)c2ccc(F)cc2)cc1	i	i	-1.14	i	i	i
COc1ccc(Cl)cc1NC(=S)NCCc1ccc(S(N)(=O)=O)cc1	i	i	-2.96	i	i	i
CCc1cc(S(N)(=O)=O)cc(CC)c1NC(C)=O	i	i	0	i	i	i
Cc1ccc(CN2CCC(C(=O)Nc3cccc(-c4cccc(F)c4)c3)CC2)o1	i	i	-5.14*	i	i	i
CC[n+]1c(/C=C/c2ccc(N(C)C)cc2)ccc2ccccc21	i	i	-13.8*	i	i	i
c1cc(C(c2nnnn2C2CCCC2)N2CCOCC2)ccn1 (stereo unspecified)	i	i	1.31	i	i	i
Oc1ccccc1/C=N/NC(=S)NC1CC2C=CC1C2 (stereo unspecified)	i	i	-0.8	i	i	i
C=C1SC(=Nc2ccccc2Cl)N(C(=O)c2sc3ccccc3c2Cl)C1(C)C	i	i	1.05	i	i	i
COC(=O)c1c(-c2ccc(OC)cc2)oc2ccc(-c3ccc(OC)nc3)cc12	i	i	2.31	i	i	i
CC1=CCC2C(=O)N(c3ccc(OC(=O)c4ccco4)cc3)C(=O)C2C1 (stereo unspecified)	i	i	-7.86*	i	i	i
CCN(CC)CCOC(=O)C1c2ccccc2Oc2ccccc21	-11*	i	-0.95	i	i	i
Nc1nnc(SCC(=O)NC2CCCCC2)s1	i	i	-0.18	i	i	i
N/C(Cc1ccc(Cl)cc1Cl)=N\OC(=O)c1cccs1	i	i	-0.09	i	i	-7.94*
Cc1ccc(C)c2sc(N3CCN(C(=O)c4ccc([N+](=O)[O-])o4)CC3)nc12	i	i	-1.12	i	i	-7.55*
O=C1/C(=C\c2ccco2)SC(=S)N1Cc1ccccc1	i	i	1.46	i	i	i
O[C@@H](CNC[C@H](O)c1ccccc1)c1ccccc1	i	i	-2.46	i	i	i
